Eight molecules from ChEMBL document CHEMBL1122013, “Inhibitors of gastric acid secretion: 3,4-diamino-1,2,5-thiadiazole 1-oxides and 1,1-dioxides as urea equivalents in a series of histamine H2-receptor antagonists” (J Med Chem, 1982) can be followed below.

Where “and” joins values, the source holds several entries; their conditions need not be identical. Identical values can stand only once.

The nature of assay [1]: Slope value of the compound.
Assay [2] in a line: Ratio (po/iv) value of the compound. Format: functional.
For assay [3], the system named is Canis familiaris. In words: Inhibition of acid output in dogs (po). The settings on record: Canis lupus familiaris. Format: functional. The method, boiled down:
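Dogs with a gastric fistula, stimulated with histamine, were dosed orally with compound solubilized in aqueous vehicle containing 1 equiv of HCl. Gastric secretion was measured over the period of maximum effectiveness (0-30 min after histamine). ED50 and confidence limits came from analysis of variance across four dose levels with 3-5 dogs per dose.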

Assay [4] addresses Histamine H2 receptor (Cavia porcellus) (UniProt P47747). In words: In vitro inhibition of Histamine H2 receptor by measuring its ability to block dimaprit-stimulated chronotropic response of guinea pig atrium strips. Format: tissue-based. The settings on record: Cardiac atrium.
In assay [5] the test system is Canis familiaris. Kind of assay: Inhibition of acid output in dogs (iv). Format: functional. The following applies: Canis lupus familiaris. The method, boiled down:
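Dogs with gastric fistula under histamine stimulation. The compound is dissolved in aqueous vehicle with 1 equiv of HCl. It is given orally (po), or intravenously (iv) immediately before histamine. Acid secretion is measured over the period of maximum effect, 0-30 min after histamine. ED50 and confidence limits come from analysis of variance over four dose levels, with 3-5 dogs per dose.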

For assay [6], the target named is Histamine H2 receptor (Cavia porcellus) (UniProt P47747). The following applies: Cardiac atrium.
The target in the next assay is Histamine H2 receptor (Cavia porcellus, UniProt P47747). In words: In vitro inhibition of Histamine H2 receptor by measuring its ability to block the histamine-stimulated adenylate cyclase of guinea pig hippocampal homogenate. Format: tissue-based, Hippocampus.
Sequence of Histamine H2 receptor (P47747 whole entry): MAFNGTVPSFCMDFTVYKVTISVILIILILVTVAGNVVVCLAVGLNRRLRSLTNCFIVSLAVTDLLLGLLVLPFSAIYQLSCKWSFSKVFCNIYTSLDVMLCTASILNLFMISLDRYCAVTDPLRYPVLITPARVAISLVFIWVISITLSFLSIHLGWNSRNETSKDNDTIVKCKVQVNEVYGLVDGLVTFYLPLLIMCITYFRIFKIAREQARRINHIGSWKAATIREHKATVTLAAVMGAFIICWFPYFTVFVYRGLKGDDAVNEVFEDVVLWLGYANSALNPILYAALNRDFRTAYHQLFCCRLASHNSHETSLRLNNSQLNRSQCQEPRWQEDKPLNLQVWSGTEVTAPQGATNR

Sequence of Histamine H2 receptor (Cavia porcellus) (P47747 whole entry): as above

As for `Nc1n[s+]([O-])nc1NCCCOc1cccc(CN2CCCCC2)c1` (stereo not given), the Slope in assay [1] was 1.4 and 1.73.
In turn, `CNc1n[s+]([O-])nc1NCCSCc1ccc(CN(C)C)o1` (stereo not given) showed a Slope in assay [1] of 1.03. Besides, the Ratio in assay [2] amounted to 6. The ED50 came out at 0.3 mg/kg in the assay with Canis familiaris [3] and 0.05 mg/kg in the assay on Canis familiaris [5]. The -Log KB in assay [4] stood at 7.85.
`N=C(N)Nc1nc(CSCCNc2n[s+]([O-])nc2N)cs1` (stereo not given) came in with a Slope in assay [1] of 0.85. In assay [4], the -Log KB was determined as 8.17.
Take `CN(C)Cc1ccc(CSCCNC2=NS(=O)(=O)N=C2N)o1`: the Slope in assay [1] was 1.3 and 0.53.
For `CNC(=C[N+](=O)[O-])NCCSCc1ccc(CN(C)C)o1` [RANITIDINE], the Slope in assay [1] was 1.6 and 0.76. In addition, the Ratio in assay [2] was determined as 14. In addition, the ED50 worked out at 0.42 mg/kg in the assay on Canis familiaris [3] and 0.04 mg/kg in the assay on Canis familiaris [5]. The -Log KB in assay [6] turned out to be 7.32. On Histamine H2 receptor, this molecule had a Ki of 501 nM.
The molecule `Cc1[nH]cnc1CSCCNc1n[s+]([O-])nc1N` (stereo not given) came in with a Slope in assay [1] of 0.85. The -Log KB in assay [4] was found to be 5.98.
As for `CN(C)Cc1ccc(CSCCNc2n[s+]([O-])nc2N)o1` (stereo not given), the Slope in assay [1] is 1.1 and 0.55.
Regarding `CN/C(=N\CCSCc1nc[nH]c1C)NC#N` [CIMETIDINE], in assay [1], the Slope was 0.9 and 0.78. Further, it took a dose of 1.84 mg/kg to reach the 50% effect level in the assay with Canis familiaris [5] (ED50).

Usually ED50 stands for the midpoint of the dose-response relation. Low values mean an effect at a small dose, high ones a need for a large dose. Usually Ki stands for a measure of affinity in units of concentration, obtained from inhibition or displacement.
